ERAP1 HTS inh: inhibitors of human ERAP1 aminopeptidase | Q9NZ08 | recombinant ERAP1, Leu-AMC fluorescence, 60 min | inhibition, % at 10.7 µM | 340,000 compounds, 0.15% hits;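 active means mean replicate inhibition of at least 30%, or all replicates individually reaching that 30% level; inactive means mean below 30% and not every replicate reaching it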;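 further: 0% = neutral control wells and 100% = L-leucinethiol positive control wells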
DENV2 CPE: protects cells from dengue virus 2 cytopathic effect; DENV2-infected cells, cytopathic effect rescue, plate reader; CPE inhibition, % at 9.99 µM; 350,000 compounds, 1.7% hits; AID 651640; in the data active means CPE inhibition above about 20%, passing the limit was not always enough; inconclusive means no clear call, values can overlap the other calls; tested in BHK-21 cells;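 further: 0% = median of neutral control wells and 100% = median of positive control wells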
PglD DTNB: inhibitors of Campylobacter jejuni PglD acetyltransferase. purified PglD enzyme, DTNB colorimetric CoA detection. inhibition, % at 12.5 µM. 360,000 compounds, 0.098% hits. AID 602405; in the data active means inhibition above about 16%, passing the limit was not always enough; inconclusive means no clear call, values can overlap the other calls
SIRT5 inh: inhibitors of human sirtuin-5 desuccinylase. Q9NXA8. Purified SirT5, succinyl-peptide AMC, trypsin-coupled fluorescence. inhibition, % at 15 µM. 330,000 compounds, 1.1% hits; in the data active means inhibition above about 15%; inconclusive means no clear call, values can overlap the other calls
Target sequence (Q9NXA8 whole entry, looked up): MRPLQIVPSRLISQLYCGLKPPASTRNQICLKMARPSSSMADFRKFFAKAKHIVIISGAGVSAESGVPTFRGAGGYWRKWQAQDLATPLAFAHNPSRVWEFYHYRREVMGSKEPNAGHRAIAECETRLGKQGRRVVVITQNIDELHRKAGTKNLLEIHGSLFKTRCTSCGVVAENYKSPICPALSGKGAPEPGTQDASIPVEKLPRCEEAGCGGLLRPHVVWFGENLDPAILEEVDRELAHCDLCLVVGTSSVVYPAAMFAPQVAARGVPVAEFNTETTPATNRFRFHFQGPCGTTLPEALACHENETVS
E-selectin induc: E-selectin induction on HUVECs; 260,000 compounds, 0.37% hits; P16581; activation, % at 7.58 µM; HUVEC E-selectin immunofluorescence imaging; normalized: neutral wells 0, TNF-alpha wells 100;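 active means mean E-selectin-positive cell signal at least 10% of the positive control, reached in at least 60% of replicates, without over 20% cell loss; inconclusive means no rule given, readout overlaps actives, possibly toxicity-flagged; inactive means the rest, including those meeting only one limit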
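Material: HUVEC primary endothelial cells; Amount: 3,000 cells per well; Dosing: single concentration; Medium: EGM-2 growth medium on 0.1% gelatin-coated wells; Read-out basis: percent E-selectin-positive cells; Signal: immunofluorescence imaging; Control set: TNF-alpha, DMSO.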
* hit, by the source's call; ? = inconclusive; . = no result shown; ! = not confirmed by another sample. An excerpt weighted towards active compounds, which were near 2.5% of everything screened.

SMILES | ERAP1 HTS inh | DENV2 CPE | PglD DTNB | SIRT5 inh | E-selectin induc
Cc1cccc(NC(=O)NNS(=O)(=O)c2ccc(F)cc2)c1 | -1 | . | . | -5 | -2
Cc1noc(C)c1NC(=O)Nc1ccc2c(c1)C(=O)N([C@H](C)CO)C[C@H](C)[C@H](CN(C)C(=O)NC1CCCCC1)OCCCC[C@@H](C)O2 | -5 | 31*! | -1 | -2 | 0
COc1ccc2c3c([nH]c2c1)[C@H](CO)N(Cc1nccs1)CC31CN(C(=O)C2CCCCC2)C1 | 0 | -8 | . | 0 | 0
Cc1ccc(CN2C(=O)CCC2C(=O)NCCN2CCOCC2)cc1 (stereo unspecified) | . | . | -8 | . | .
C/C(=N\NC(=O)c1ccccc1C)c1ccc(NC(=O)c2cccs2)cc1 | . | . | -3 | . | .
C[C@@H]1CCCCO[C@@H](CN(C)C(=O)c2ccccc2)[C@@H](C)CN([C@@H](C)CO)C(=O)c2cc(NS(=O)(=O)c3ccc(F)cc3)ccc2O1 | -5 | 121* | 3 | 4 | 0
COc1cccc(NC(=O)N2[C@@H]3CNC[C@H]2C3c2ccc(/C=C/c3ccccc3)cc2)c1 (stereo partly specified) | -2 | 89*! | . | 3 | 0
CN(CC(=O)Nc1cccc2ccccc12)C(=O)c1ccc(NC(=O)CC#N)cc1 | -10 | -3 | 2 | -1 | 0
CCc1nc(Nc2ccc(OC)cc2OC)c2oc3ccccc3c2n1 | 32* | -2 | 5 | -5 | 0
Cc1ccsc1C(=O)NNC(=O)COc1ccccc1Cl | 1 | 9 | 0 | -5 | 0
CC(C)(O)C#Cc1ccc([C@@H]2[C@H](CO)N3CCCCN(S(C)(=O)=O)C[C@@H]23)cc1 | 0 | 37* | 0 | 1 | 0
COc1ccc(NC(=O)Nc2ccc3c(c2)C(=O)N([C@@H](C)CO)C[C@@H](C)[C@H](CN(C)C(=O)C2CCCCC2)OCCCC[C@H](C)O3)cc1 | 2 | -13 | 2 | 1 | 0
C[C@@H]1CN([C@@H](C)CO)S(=O)(=O)c2ccc(/C=C/c3ccccc3)cc2O[C@@H]1CN(C)C(=O)NC1CCCCC1 | 4 | -11 | -2 | 28* | .
O=C(Nc1ccc(S(=O)(=O)NC2=NCCCCC2)cc1)c1cccs1 | -1 | 65* | 1 | 5 | 0
O=C(C[C@@H]1C[C@@H]2c3cc(NC(=O)Nc4ccccc4F)ccc3O[C@@H]2[C@H](CO)O1)NCC1CC1 | 6 | 68* | 0 | 4 | 0
Cc1[nH]c2ccccc2c1/C=N/NC(=O)CNC(=O)COc1ccccc1 | 0 | -2 | 4 | 113* | .
Cc1c(NC(=O)c2ccc(NC(=O)C3CC3)cc2)cccc1C(=O)O | -4 | -5 | 1 | 20* | -1
Cc1ccc2nc(SC(C)C(=O)N3CCCC3)[nH]c2c1 (stereo unspecified) | . | . | 3 | . | .
CN(CC(=O)Nc1ccccc1C(F)(F)F)C(=O)c1ccc(N2C(=O)CCC2=O)cc1 | -1 | 2 | -1 | 17* | 3
COc1ccc(S(=O)(=O)Nc2ccc3c(c2)C(=O)N([C@@H](C)CO)C[C@H](C)[C@H](CN(C)Cc2ccc(C(=O)Nc4ccccc4N)cc2)O3)cc1 | 2 | 23* | 3 | . | 2
CCC(C)[C@H](NS(=O)(=O)c1ccc(C)cc1)C(=O)N1CCC(C(=O)N2CCC(C(=O)OC)CC2)CC1 (stereo partly specified) | 21 | 82* | 1 | . | .
COc1cccc(NC(=O)N(C)C[C@@H]2Oc3cc(-c4ccccc4F)ccc3S(=O)(=O)N([C@H](C)CO)C[C@@H]2C)c1 | 4 | ? | 1 | 17* | .
Cc1ccccc1-c1ccnc2[nH]n(-c3ccccc3)c(=O)c12 | -1 | -1 | -6 | 24* | 0
CC(C)C(=O)Nc1ccc2c(c1)C(=O)N(C)[C@H]1CC[C@@H](CC(=O)NCc3ccccc3)O[C@@H]1CO2 | 0 | 32* | -1 | 12 | 0
CCOC(=O)c1c(C)[nH]c(C(=O)OCCOc2ccc(Cl)cc2)c1C | 6 | -7 | -4 | 2 | .
SMILES | ERAP1 HTS inh | DENV2 CPE | PglD DTNB | SIRT5 inh | E-selectin induc
CCN(CC)c1ccc2nc3c4ccccc4c(=O)cc-3oc2c1 | 0 | 0 | . | -4 | 203*
CSc1ncnc2c1ncn2CCCN1CCN(Cc2cccc3ccccc23)CC1 | -2 | 6 | -1 | -5 | 0
COc1ccc(CCN=C(NS(=O)(=O)c2ccc(Cl)cc2)c2ccccc2)cc1 | -7 | -3 | . | -1 | 1
C[C@@H]1CN([C@@H](C)CO)S(=O)(=O)c2ccc(C3=CCCCC3)cc2O[C@H]1CN(C)C(=O)Cc1ccccc1 | 0 | -13 | 0 | 16* | 0
C[C@@H]1CN([C@H](C)CO)C(=O)c2cccc(NC(=O)Nc3ccccc3)c2O[C@H]1CN(C)Cc1ccc(C(=O)O)cc1 | -2 | 22* | -11 | -6 | 0
CC1CCCC(NC(=O)CSc2nnnn2C)C1C (stereo unspecified) | 5 | 6 | -1 | -4 | .
CCCNC(=O)N1[C@H](C#N)[C@@H](c2ccccc2C2=CCCC2)[C@@H]1CO | -2 | 23* | . | 2 | 0
COc1ccc2c3c(n(C)c2c1)[C@H](CO)N(Cc1nccs1)CC31CCN(C(C)=O)CC1 | . | 27* | . | . | 0
Cc1[nH]c2ccccc2c1/C=N/NC(=O)c1cccc(F)c1 | 3 | -5 | . | -2 | 4
CC(C)c1cn(CC[C@H]2CC[C@H](NS(=O)(=O)c3ccc(F)cc3)[C@@H](CO)O2)nn1 | -1 | 18 | -2 | 20* | 0
O=C(C[C@@H]1CC[C@@H](NS(=O)(=O)c2ccccc2)[C@@H](CO)O1)NCc1ccncn1 | -2 | -2 | 3 | 4 | 4
COc1ccc(C(C)=O)cc1CC(=O)Nc1ccc2c(c1)CCC2 | -3 | -3 | 2 | 0 | .
O=C(C[C@H]1CC[C@H]2[C@@H](COC[C@H](O)CN2C(=O)c2ccccc2)O1)NCCCN1CCOCC1 | 2 | 13 | -1 | 7 | 0
Cn1nc(C(=O)NNC(=O)c2ccccc2Br)c2ccccc2c1=O | -1 | 6 | 2 | 2 | 237*
CCCC(=O)Nc1cc(OC)c(NC(=S)Nc2cccc(C)c2)cc1OC | 9 | 92* | -2 | 2 | 0
Cc1ccc(S(=O)(=O)N(C)C[C@H]2Oc3cc(C4=CCCC4)ccc3S(=O)(=O)N([C@@H](C)CO)C[C@@H]2C)cc1 | . | 3 | 0 | 6 | 0
COc1ccc(C2=NN(CCC(=O)NC3CCCCC3C)C(=O)CC2)cc1 (stereo unspecified) | 3 | -3 | 3 | . | 0
COc1ccc2c3c([nH]c2c1)[C@H](CO)N(C(=O)c1cnccn1)CC31CN(C(=O)c2cnccn2)C1 | . | 6 | . | . | 0
CN(C)S(=O)(=O)N1CCC(Oc2ccc(C(=O)N3CCCCCCC3)cc2)CC1 | 0 | 45* | -1 | 0 | -1
O=C(C[C@H]1CC[C@H]2[C@@H](COC[C@@H](O)CN2S(=O)(=O)c2cccc(Cl)c2)O1)Nc1ccc(-c2ccccc2)cc1 | 2 | -4 | 0 | 19* | 0
COc1ccc(S(=O)(=O)Nc2ccc3c(c2)C(=O)N([C@H](C)CO)C[C@@H](C)[C@H](CN(C)Cc2ccc(C(=O)Nc4ccccc4N)cc2)O3)cc1 | -1 | -2 | 0 | . | 0
COc1ccc2c3c(n(C)c2c1)[C@H](CO)N(C(C)=O)CC31CCN(Cc2nccs2)CC1 | . | -6 | . | . | 0
O=C1C(Cl)=C(N2CCCC2)C(=O)N1c1ccc(F)cc1 | 3 | 10 | -5 | -2 | 0

Assay outcomes deposited in PubChem by Broad Institute.
